In paper PMC11268778 (International Journal of Nanomedicine, 2024):

Experiments:
[1] = Encapsulation; type: physicochemical; conditions: estimated from FITC signals of supernatants of broken minus un-broken NPs
In short: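 PLGA (5 mg/mL in acetonitrile) containing FITC-labelled peptide was injected at 2 mL/min into 0.1% PVA and stirred 48 h. Particles were washed three times (15,000 rpm, 10 min) and freeze-dried. 1 mg NPs was disrupted in 50% DMSO/0.5% SDS/0.1 M NaOH for 1 h. FITC was read at 488/520 nm against a free-peptide calibration line. Surface-adsorbed fraction = broken minus unbroken supernatant signal. Triplicate.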

[2] = In vitro release from PLGA-NPs; type: physicochemical; conditions: 1 mg NPs in 1.5 mL PBS pH 7.2, 37 °C, FITC fluorescence, triplicate

peptide adsorbed on the external surface of NPs [1]	peptide released from PLGA-NPs at 0.5 h [2]	Substance
~ 63%	–	βAla-G-βAla-QL-PEG-AAFAARA [Ctrl PEG]
–	100%	βAla-G-βAla-QL-PEG-AAFAARAV [Ctrl PEG-Val]
